Test results reported in ChEMBL document CHEMBL1124849, “Synthesis, antitumor activity, and antiviral activity of 3-substituted 3-deazacytidines and 3-substituted 3-deazauridines” (J Med Chem, 1990).
≈ marks a conversion by molar mass, not a printed value.

Columns and labels:
[1] = (§1) The antiviral index is defined as MCC/MIC; assay type: functional
[2] = The minimum cytotoxic concentration (MCC) reducing cell viability on WISH cells; assay type: cell-based; conditions: human
Summary of the method: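 Uninfected WISH cell monolayers, grown 18–24 h, were given serial 2-fold drug dilutions (cells + medium + drug) and incubated at 33 °C for 72 h. Cells were examined microscopically.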

Enterovirus = experiment: The minimum inhibitory concentration (MIC) required to inhibit rhinovirus type 34 induced cytopathic effect (CPE) on WISH cells; assay type: functional
Summary of the method: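 WISH cells grown 18–24 h to monolayers. Serial 2-fold drug dilutions applied, then 320 CCID50 of rhinovirus type 34 added; sealed plates incubated 72 h at 33 °C. Cell, virus and toxicity controls included.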

L1210 = experiment: In vitro inhibition of L1210 leukemia cell growth; assay type: functional; conditions: Mus musculus, read-out: ID50 (the source's name)
[3] = as §1; assay type: ADME; conditions: read-out: Antiviral index
Summary of the method: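 Rhinovirus type 34 on WISH cell monolayers grown 18–24 h. Serial 2-fold drug dilutions were added with 320 CCID50 of virus and incubated at 33 °C for 72 h. CPE was scored microscopically on a 0–4 scale. […] AI = MCC/MIC.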

Mus musculus [4] = experiment: Compound (200 mg/kg) was tested against intraperitoneally implanted P388 leukemia in mice; assay type: functional
Summary of the method: (§2)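 CD2F1 mice, groups of six, inoculated ip with 10⁶ P388 leukemia cells; ip treatment started 24 h after inoculation, once daily for 5 days. Read-out is %T/C = (mean survival time of treated mice in days / mean survival time of controls) × 100, with ≥120 taken as moderate activity.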

Mus musculus [5] = species on record: Mus musculus; experiment: Mean weight change (day 5 wt minus day 1 wt) of the treated mice to the mean weight change of the control mice in grams; assay type: functional
Summary of the method: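 CD2F1 mice given 10⁶ P388 cells ip, then ip treatment once daily for 5 days starting at 24 h. Toxicity is the mean weight change (day 5 minus day 1) of treated mice minus that of control mice, in grams.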

Mus musculus [6] = experiment: Compound (50 mg/kg) was tested against intraperitoneally implanted P388 leukemia in mice; assay type: functional; summary of the method: as §2
Mus musculus [7] = experiment: Compound (100 mg/kg) was tested against intraperitoneally implanted P388 leukemia in mice; assay type: functional; summary of the method: as §2
Mus musculus [8] = experiment: Compound (600 mg/kg) was tested against intraperitoneally implanted P388 leukemia in mice; assay type: functional; summary of the method: as §2
Mus musculus [9] = experiment: Compound (400 mg/kg) was tested against intraperitoneally implanted P388 leukemia in mice; assay type: functional; summary of the method: as §2

Structure (SMILES)	Antiviral index [1]	MCC [2] [µg/mL]	MIC (Enterovirus) [mg/L]	IC50 (L1210) [µM]	also measured
Nc1ccn(C2O[C@H](CO)[C@@H](O)[C@H]2O)c(=O)c1Br (some centres not stated)	4.6	800	173 (≈ 540 µM)	> 31.1	–
Nc1ccn(C2O[C@H](CO)[C@@H](O)[C@H]2O)c(=O)c1Cl (some centres not stated)	7.5	400	53.7 (≈ 194 µM)	> 36.1	–
Nc1ccn(C2O[C@H](CO)[C@@H](O)[C@H]2O)c(=O)c1F (some centres not stated)	–	400	1.3 (≈ 5 µM)	11.8	selectivity ratio [3]: 308; T/C (Mus musculus [4]): 158; Weight change (Mus musculus [5]): -3.4 (not active) [middle of 5 runs]; T/C (Mus musculus [6]): 133; T/C (Mus musculus [7]): 149; T/C (Mus musculus [8]): 185; T/C (Mus musculus [9]): 177
O=c1c(Br)c(O)ccn1C1O[C@H](CO)[C@@H](O)[C@H]1O (some centres not stated)	–	> 1000	–	–	–
Nc1c(F)cn(C2O[C@H](CO)[C@@H](O)[C@H]2O)c(=O)c1F (some centres not stated)	14.1	400	28.3 (≈ 102 µM)	> 35.9	–
O=c1c([N+](=O)[O-])c(O)ccn1C1O[C@H](CO)[C@@H](O)[C@H]1O (some centres not stated)	–	400	–	–	–
Nc1ccn(C2O[C@H](CO)[C@@H](O)[C@H]2O)c(=O)c1[N+](=O)[O-] (some centres not stated)	–	> 1000	–	–	–
Nc1ccn([C@@H]2O[C@H](CO)[C@@H](O)[C@H]2O)c(=O)c1	125	400	3.2 (≈ 13.2 µM)	28.6	–
O=c1c(Cl)c(O)ccn1C1O[C@H](CO)[C@@H](O)[C@H]1O (some centres not stated)	–	> 1000	–	–	–
Nc1cc(=O)n(C2O[C@H](CO)[C@@H](O)[C@H]2O)cc1F (some centres not stated)	–	800	–	–	–
O=c1cc(O)ccn1[C@@H]1O[C@H](CO)[C@@H](O)[C@H]1O	–	400	–	–	–
